Experimental data reported in ChEMBL document CHEMBL3352791, “Thioaryl naphthylmethanone oxime ether analogs as novel anticancer agents” (J Med Chem, 2014).
pEC50, pIC50: −log10 of the molar value. Active and inactive are the calls of the source. The calls are words filed in the database; no cut-off is given here.

Experiments:
MDA-MB-231 [1] = experiment: Antiproliferative activity against human […] cells assessed as absence of growth recovery treated > 5 uM for 24 hrs followed by maintained in drug free medium for 72 hrs by MTT assay; format: functional, cell-based
[2] = target: Signal transducer and activator of transcription 3 (Homo sapiens) (UniProt P40763); experiment: Inhibition of basal level STAT3 phosphorylation in human MDA-MB-231 cells at 1 uM by ELISA; format: cell-based
Chain of Signal transducer and activator of transcription 3 (Homo sapiens) (P40763 whole entry): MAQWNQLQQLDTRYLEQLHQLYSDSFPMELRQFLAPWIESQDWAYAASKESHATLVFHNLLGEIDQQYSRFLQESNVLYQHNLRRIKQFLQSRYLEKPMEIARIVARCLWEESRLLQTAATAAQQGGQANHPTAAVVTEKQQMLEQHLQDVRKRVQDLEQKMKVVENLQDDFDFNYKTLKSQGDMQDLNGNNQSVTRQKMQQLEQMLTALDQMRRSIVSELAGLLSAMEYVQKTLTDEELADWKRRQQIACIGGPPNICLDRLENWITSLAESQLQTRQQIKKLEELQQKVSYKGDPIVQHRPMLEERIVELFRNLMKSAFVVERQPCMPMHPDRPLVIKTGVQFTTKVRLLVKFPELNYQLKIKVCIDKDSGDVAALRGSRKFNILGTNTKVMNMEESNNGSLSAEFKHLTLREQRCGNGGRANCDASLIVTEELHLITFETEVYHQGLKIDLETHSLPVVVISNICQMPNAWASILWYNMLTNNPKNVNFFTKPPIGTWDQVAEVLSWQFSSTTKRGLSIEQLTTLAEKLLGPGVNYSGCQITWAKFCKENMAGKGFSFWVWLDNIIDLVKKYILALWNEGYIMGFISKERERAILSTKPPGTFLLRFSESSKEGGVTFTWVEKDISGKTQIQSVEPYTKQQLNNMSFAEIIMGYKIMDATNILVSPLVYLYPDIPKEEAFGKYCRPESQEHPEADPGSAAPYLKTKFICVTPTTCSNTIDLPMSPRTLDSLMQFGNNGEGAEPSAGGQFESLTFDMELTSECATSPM

[3] = target: cAMP and cAMP-inhibited cGMP 3',5'-cyclic phosphodiesterase 10A (Homo sapiens) (UniProt Q9Y233); experiment: Inhibition of PDE10A1 (unknown origin) activity at 1 to 10 uM
[4] = target: Epidermal growth factor receptor (Homo sapiens) (UniProt P00533); experiment: Inhibition of EGF-induced EGFR phosphorylation at Tyr992 in human MDA-MB-231 cells at 1 uM by ELISA; format: cell-based
Chain of Epidermal growth factor receptor (Homo sapiens) (P00533 whole entry): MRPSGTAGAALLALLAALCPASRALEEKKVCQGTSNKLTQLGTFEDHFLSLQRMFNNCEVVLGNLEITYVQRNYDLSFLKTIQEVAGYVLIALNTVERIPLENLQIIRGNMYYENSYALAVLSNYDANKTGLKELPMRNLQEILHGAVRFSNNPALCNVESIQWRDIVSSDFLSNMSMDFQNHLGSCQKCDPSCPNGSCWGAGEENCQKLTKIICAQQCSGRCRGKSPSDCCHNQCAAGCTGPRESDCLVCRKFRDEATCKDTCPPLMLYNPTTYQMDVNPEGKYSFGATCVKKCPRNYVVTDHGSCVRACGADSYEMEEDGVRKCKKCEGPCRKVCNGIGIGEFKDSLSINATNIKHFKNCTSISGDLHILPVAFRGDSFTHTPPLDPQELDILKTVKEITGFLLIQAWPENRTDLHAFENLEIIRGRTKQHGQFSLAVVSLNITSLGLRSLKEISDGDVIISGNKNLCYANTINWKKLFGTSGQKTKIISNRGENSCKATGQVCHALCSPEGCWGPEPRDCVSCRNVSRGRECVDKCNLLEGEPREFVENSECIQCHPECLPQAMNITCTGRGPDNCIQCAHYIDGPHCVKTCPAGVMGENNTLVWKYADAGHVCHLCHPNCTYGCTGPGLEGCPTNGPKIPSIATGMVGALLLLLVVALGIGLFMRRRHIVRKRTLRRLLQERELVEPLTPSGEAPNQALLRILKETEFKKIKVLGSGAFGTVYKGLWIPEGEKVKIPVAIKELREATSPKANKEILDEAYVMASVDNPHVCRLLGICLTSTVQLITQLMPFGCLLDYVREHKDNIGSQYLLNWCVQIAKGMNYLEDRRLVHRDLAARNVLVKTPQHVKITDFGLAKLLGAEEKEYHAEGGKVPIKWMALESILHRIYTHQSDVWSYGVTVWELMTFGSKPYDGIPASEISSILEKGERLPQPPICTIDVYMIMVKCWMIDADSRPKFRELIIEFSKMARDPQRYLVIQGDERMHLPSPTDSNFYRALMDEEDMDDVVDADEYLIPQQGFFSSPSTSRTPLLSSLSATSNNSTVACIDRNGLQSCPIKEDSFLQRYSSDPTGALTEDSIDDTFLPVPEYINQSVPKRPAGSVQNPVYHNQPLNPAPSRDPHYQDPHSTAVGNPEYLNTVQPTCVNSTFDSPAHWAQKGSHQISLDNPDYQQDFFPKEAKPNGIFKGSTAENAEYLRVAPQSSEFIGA

MCF7 [5] = experiment: Antiinvasion activity in human MCF7 cells assessed as inhibition of FBS-induced cell invaded to matrigel coated invasion chamber at 1 uM after 24 hrs by Transwell invasion assay; format: functional, cell-based
[6] = target: Receptor-type tyrosine-protein kinase FLT3 (Homo sapiens) (UniProt P36888); experiment: Inhibition of Flt3 (unknown origin) at 10 uM
Chain of Receptor-type tyrosine-protein kinase FLT3 (Homo sapiens) (P36888 whole entry): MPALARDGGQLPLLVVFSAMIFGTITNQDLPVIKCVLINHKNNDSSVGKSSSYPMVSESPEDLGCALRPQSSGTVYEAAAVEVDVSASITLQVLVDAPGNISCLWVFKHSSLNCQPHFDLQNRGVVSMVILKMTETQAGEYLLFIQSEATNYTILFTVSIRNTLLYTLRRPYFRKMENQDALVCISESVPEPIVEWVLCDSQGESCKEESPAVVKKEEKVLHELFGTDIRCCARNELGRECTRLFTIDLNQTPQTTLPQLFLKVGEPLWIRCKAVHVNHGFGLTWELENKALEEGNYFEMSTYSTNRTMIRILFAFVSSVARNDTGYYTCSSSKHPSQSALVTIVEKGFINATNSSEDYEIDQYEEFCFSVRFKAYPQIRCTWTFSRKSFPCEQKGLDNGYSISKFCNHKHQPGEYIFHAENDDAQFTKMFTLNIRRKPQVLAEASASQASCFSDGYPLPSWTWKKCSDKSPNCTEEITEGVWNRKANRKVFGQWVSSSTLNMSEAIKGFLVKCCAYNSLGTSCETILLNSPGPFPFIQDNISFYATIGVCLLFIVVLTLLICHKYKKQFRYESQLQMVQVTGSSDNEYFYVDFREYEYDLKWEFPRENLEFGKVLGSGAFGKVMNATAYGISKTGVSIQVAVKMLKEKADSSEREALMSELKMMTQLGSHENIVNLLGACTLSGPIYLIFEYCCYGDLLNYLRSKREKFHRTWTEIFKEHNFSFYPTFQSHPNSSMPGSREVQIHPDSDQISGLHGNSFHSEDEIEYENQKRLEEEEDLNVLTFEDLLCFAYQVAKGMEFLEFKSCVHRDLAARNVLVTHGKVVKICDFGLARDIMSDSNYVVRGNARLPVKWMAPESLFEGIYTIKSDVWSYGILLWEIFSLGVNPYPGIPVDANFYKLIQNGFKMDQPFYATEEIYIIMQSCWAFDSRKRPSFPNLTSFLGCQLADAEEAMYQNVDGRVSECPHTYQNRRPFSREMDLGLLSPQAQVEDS

[7] = target: Signal transducer and activator of transcription 3 (Homo sapiens) (UniProt P40763); experiment: Inhibition of basal level STAT3 phosphorylation in human MCF7 cells at 1 uM by ELISA; format: cell-based
[8] = target: Ribosomal protein S6 kinase beta-1 (Homo sapiens) (UniProt P23443); experiment: Inhibition of p70S6K (unknown origin) at 10 uM
Chain of Ribosomal protein S6 kinase beta-1 (Homo sapiens) (P23443 whole entry, looked up): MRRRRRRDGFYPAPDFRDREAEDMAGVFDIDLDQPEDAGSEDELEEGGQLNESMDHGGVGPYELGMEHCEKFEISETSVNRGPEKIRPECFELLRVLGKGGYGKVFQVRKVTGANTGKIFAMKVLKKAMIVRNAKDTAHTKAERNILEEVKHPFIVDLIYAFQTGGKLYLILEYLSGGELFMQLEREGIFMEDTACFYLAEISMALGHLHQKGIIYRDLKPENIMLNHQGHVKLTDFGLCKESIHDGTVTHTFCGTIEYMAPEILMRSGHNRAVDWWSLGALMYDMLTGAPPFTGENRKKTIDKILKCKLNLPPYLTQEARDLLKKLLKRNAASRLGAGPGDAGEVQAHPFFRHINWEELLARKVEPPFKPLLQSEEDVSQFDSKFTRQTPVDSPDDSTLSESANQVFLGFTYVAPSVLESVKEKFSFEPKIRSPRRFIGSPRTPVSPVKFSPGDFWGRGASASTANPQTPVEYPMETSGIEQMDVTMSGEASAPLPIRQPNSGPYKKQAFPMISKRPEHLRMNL
Method in brief: (§1)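 Cell-free kinase profiling was run as a standard 33P-ATP-based in vitro kinase assay.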

MDA-MB-231 [9] = experiment: Induction of cAMP level in human MDA-MB-231 cells at 0.1 to 25 uM; format: functional, cell-based
Method in brief: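 MDA-MB-231 cells serum-starved for 4 h, treated with 500μM IBMX for 30 min, then exposed to compound for a further 30 min. Cellular cAMP read by HTRF kit.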

[10] = test system: Mast/stem cell growth factor receptor Kit (Homo sapiens), P10721 [D816V]; experiment: Inhibition of cKit D816V mutant (unknown origin) at 10 uM; method in brief: as §1
MCF7 [11] = experiment: Induction of apoptosis in human MCF7 cells xenografted in NIH-3 mouse assessed as increase in Bax to Bcl2 ratio in tumor at 16 mg/kg, po for 25 days by qPCR; format: functional, organism-based; parameters: dose 16 mg/kg
MCF7 [12] = experiment: Inhibition of INS expression in human MCF7 cells at 5 uM by ELISA; format: functional, cell-based
[13] = target: Plasminogen activator inhibitor 1 (Homo sapiens) (UniProt P05121); experiment: Inhibition of EGF-induced […] PAI-1 in human MDA-MB-231 cells at 1 uM by ELISA; format: cell-based
Chain of Plasminogen activator inhibitor 1 (Homo sapiens) (P05121 whole entry): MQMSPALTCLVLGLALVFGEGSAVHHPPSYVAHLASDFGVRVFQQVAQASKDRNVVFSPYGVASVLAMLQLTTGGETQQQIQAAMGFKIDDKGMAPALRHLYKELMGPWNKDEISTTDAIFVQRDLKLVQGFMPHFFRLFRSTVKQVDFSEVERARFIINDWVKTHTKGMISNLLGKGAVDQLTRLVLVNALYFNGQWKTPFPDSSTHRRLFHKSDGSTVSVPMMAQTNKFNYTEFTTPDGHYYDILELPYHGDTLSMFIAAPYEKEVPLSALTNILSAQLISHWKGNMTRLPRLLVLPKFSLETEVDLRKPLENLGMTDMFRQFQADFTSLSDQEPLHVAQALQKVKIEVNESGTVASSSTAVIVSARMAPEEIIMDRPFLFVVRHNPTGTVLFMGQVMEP
Method in brief: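 MDA-MB-231 cells treated at 1µM for 24 h with or without EGF. PAI-1 in conditioned medium measured by ELISA.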

[14] = target: Epidermal growth factor receptor (Homo sapiens) (UniProt P00533); experiment: Inhibition of EGF-induced EGFR phosphorylation at Tyr1173 in human MCF7 cells at 0.1 uM by ELISA; format: cell-based
[15] = target: Focal adhesion kinase 1 (Homo sapiens) (UniProt Q05397); experiment: Inhibition of basal level FAK phosphorylation at Tyr397 in human MDA-MB-231 cells at 1 uM by ELISA; format: cell-based
Chain of Focal adhesion kinase 1 (Homo sapiens) (Q05397 2-1052 limits assumed): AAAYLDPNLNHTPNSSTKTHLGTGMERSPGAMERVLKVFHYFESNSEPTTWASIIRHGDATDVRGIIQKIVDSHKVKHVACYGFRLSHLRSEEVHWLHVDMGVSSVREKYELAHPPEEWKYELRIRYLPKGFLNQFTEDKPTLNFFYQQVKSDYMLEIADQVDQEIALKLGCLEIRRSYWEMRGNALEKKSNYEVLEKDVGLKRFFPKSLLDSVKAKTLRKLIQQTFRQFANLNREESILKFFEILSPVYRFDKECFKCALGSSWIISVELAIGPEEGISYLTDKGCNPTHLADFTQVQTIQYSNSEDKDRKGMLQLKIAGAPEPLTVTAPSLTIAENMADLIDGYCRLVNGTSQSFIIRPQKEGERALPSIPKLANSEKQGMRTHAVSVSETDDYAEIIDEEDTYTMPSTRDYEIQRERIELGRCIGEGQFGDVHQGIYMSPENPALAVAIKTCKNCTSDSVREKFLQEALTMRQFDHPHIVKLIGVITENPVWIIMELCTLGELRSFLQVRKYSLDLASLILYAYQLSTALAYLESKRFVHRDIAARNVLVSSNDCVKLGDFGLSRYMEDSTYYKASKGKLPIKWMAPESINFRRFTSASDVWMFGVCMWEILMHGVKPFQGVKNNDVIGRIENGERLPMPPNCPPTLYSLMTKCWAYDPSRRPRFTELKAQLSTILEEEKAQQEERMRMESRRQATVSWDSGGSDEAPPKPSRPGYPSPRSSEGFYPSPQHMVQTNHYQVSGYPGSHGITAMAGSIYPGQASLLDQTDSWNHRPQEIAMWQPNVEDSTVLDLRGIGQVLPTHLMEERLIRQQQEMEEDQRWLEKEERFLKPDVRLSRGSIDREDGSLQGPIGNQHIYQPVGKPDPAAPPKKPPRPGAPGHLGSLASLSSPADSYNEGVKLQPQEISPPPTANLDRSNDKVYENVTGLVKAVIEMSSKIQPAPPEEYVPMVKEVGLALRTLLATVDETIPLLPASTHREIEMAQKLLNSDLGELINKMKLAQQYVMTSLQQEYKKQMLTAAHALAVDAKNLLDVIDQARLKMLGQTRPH

MCF7 [16] = experiment: Inhibition of EGF expression in human MCF7 cells at 5 uM by ELISA; format: functional, cell-based
[17] = target: RAC-alpha serine/threonine-protein kinase (Homo sapiens) (UniProt P31749); experiment: Inhibition of EGF-induced AKT phosphorylation in human MDA-MB-231 cells at 1 uM by ELISA; format: cell-based
[18] = target: High affinity 3',5'-cyclic-AMP phosphodiesterase 7A (Homo sapiens) (UniProt Q13946); experiment: Inhibition of PDE7A (unknown origin) activity at 1 to 10 uM
Method in brief: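 Recombinant PDE isoform activity was read by fluorescence polarization. A binding reagent complexes with the nucleotide monophosphate that the phosphodiesterase generates from cAMP/cGMP, and this raises the polarization of the labelled substrate. Reference standards were PDE1A3 10µM IBMX, PDE2A3 1nM BAY 60-7550, PDE3CAT 1µM cilostazol, PDE4CAT rolipram, PDE5CAT 0.1µM sildenafil, PDE7A […], PDE8A1 10µM BRL-50481, PDE9A1 1µM SB 36216 and PDE11A1 dipyridamole.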

MDA-MB-231 [19] = experiment: Effect on intracellular calcium level in human MDA-MB-231 cells at 1 to 25 uM by flow cytometry; format: functional, cell-based
Method in brief: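 Trypsinized cells washed in PBS (pH 7.4), loaded with Fluo-4AM 45 min in HBSS, washed and resuspended in calcium-free HBSS; baseline fluorescence read 2 min by flow cytometry, then 7 min after compound addition.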

[20] = target: Focal adhesion kinase 1 (Homo sapiens) (UniProt Q05397); experiment: Inhibition of EGF-induced FAK phosphorylation at Tyr397 in human MDA-MB-231 cells at 1 uM by ELISA; format: cell-based
MCF7 [21] = experiment: Cell cycle arrest in human […] MCF7 cells assessed as accumulation at S phase at 5 uM by propidium iodide staining by FACS analysis (reference value: 24.76%); format: functional
MDA-MB-231 [22] = experiment: Cell cycle arrest in human […] cells assessed as accumulation at G2 phase at 5 uM by propidium iodide staining by FACS analysis (reference value: 22.74%); format: functional
[23] = Antiproliferative activity against human COLO205 cells after 24 hrs by MTT assay; format: functional, cell-based; conditions: COLO 205, 24 h
Method in brief: (§2)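 MTT viability: cells seeded at 1×10^4 per well in DMEM with 10% FBS, left to adhere overnight, then serum-starved 4 h. Compounds were given at a range of doses, with 0.1% DMSO vehicle as control. EC50 was taken from dose-response curves spanning 100nM-50µM. Data are mean ± SEM from at least three independent experiments.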

[24] = Antiproliferative activity against mouse NIH/3T3 cells after 24 hrs by MTT assay; format: functional, cell-based; conditions: NIH3T3, 24 h; method in brief: as §2
MCF7 [25] = experiment: Cell cycle arrest in human […] cells assessed as accumulation at subG1 phase at 7.5 uM by propidium iodide staining by FACS analysis (reference value: 0.1%); format: functional
MCF7 [26] = experiment: Cell cycle arrest in human […] MCF7 cells assessed as accumulation at S phase at 2.5 uM by propidium iodide staining by FACS analysis (reference value: 24.76%); format: functional
[27] = Safety index, ratio of IC50 for human MCF10A cells to EC50 for human COLO205 cells; format: toxicity, cell-based, COLO 205; conditions: MCF10A cells versus COLO205 cells, read-out: Ratio IC50/EC50
Method in brief: (§3)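 Safety index is the IC50 in the normal cells divided by the EC50 in the cancer cells. Both values come from MTT assays: cells in DMEM with 10% FBS, serum-starved 4 h, then exposed to compound across a 100nM-50µM dose range with 0.1% DMSO as vehicle control.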

[28] = Safety index, ratio of IC50 for human MCF10A cells to EC50 for human HCT116 cells; format: toxicity, cell-based, MCF-10A; conditions: MCF10A cells versus HCT116 cells, read-out: Ratio IC50/EC50; method in brief: as §3
Mus musculus = experiment: Toxicity in human MCF7 cells xenografted in NIH-3 mouse assessed as changed in body weight at 8 mg/kg, po for 29 days relative to control; format: organism-based; parameters: dose 8 mg/kg, route oral; conditions: in vivo, 696 h

**Q.** With `CCN(CC)CCO/N=C(\c1ccc(SC)cc1)c1cccc2ccccc12` as the compound, how does the Activity (MDA-MB-231 [1]) read?
**A.** The Activity was “Active”.

**Q.** And the inhibition [2]?
**A.** Its inhibition is “inactive”.

**Q.** What about the inhibition [3] of the same compound?
**A.** The inhibition was “inactive”.

**Q.** And the inhibition [4]?
**A.** Its inhibition is “Active”.

**Q.** What about the Activity (MCF7 [5]) of the same compound?
**A.** Its Activity is “Active”.

**Q.** What about the inhibition [6] of the same compound?
**A.** Its inhibition is “inactive”.

**Q.** And the inhibition [7]?
**A.** The inhibition was “inactive”.

**Q.** And the inhibition [8]?
**A.** The inhibition was “inactive”.

**Q.** What about the Activity (MDA-MB-231 [9]) of the same compound?
**A.** Its Activity is “Active”.

**Q.** What about the inhibition [10] of the same compound?
**A.** The inhibition was “inactive”.

**Q.** What about the Activity (MCF7 [11]) of the same compound?
**A.** Its Activity is “Active”.

**Q.** What about the inhibition (MCF7 [12]) of the same compound?
**A.** The inhibition was “inactive”.

**Q.** What about the inhibition [13] of the same compound?
**A.** The inhibition was “Active”.

**Q.** And the inhibition [14]?
**A.** The inhibition was “Active”.

**Q.** And the inhibition [15]?
**A.** Its inhibition is “Active”.

**Q.** What about the inhibition (MCF7 [16]) of the same compound?
**A.** The inhibition was “Active”.

**Q.** And the inhibition [17]?
**A.** The inhibition was “Active”.

**Q.** And the inhibition [18]?
**A.** The inhibition was “inactive”.

**Q.** And the Activity (MDA-MB-231 [19])?
**A.** The Activity was “inactive”.

**Q.** And the inhibition [20]?
**A.** The inhibition was “Active”.

**Q.** For `CCN(CC)CCO/N=C(\c1ccc(SC)cc1)c1cccc2ccccc12.O=C(O)C(=O)O`, which Activity (MCF7 [21]) is on record?
**A.** The Activity was 13.88%.

**Q.** And the Activity (MDA-MB-231 [22])?
**A.** Its Activity is 8.5%.

**Q.** And the pEC50 [23]?
**A.** Its pEC50 is 5.38.

**Q.** What about the pIC50 [24] of the same compound?
**A.** Its pIC50 is < 4.70.

**Q.** And the Activity (MCF7 [25])?
**A.** The Activity was 0.4%.

**Q.** And the Activity (MCF7 [26])?
**A.** Its Activity is 16.82%.

**Q.** What about the selectivity ratio [27] of the same compound?
**A.** The selectivity ratio was 4.7.

**Q.** What about the selectivity ratio [28] of the same compound?
**A.** The selectivity ratio was 2.5.

**Q.** What about the Activity (Mus musculus) of the same compound?
**A.** Its Activity is “Non-toxic”.
